The values that follow come from ChEMBL document CHEMBL1629474, “Massive screening yields novel and selective Trypanosoma cruzi triosephosphate isomerase dimer-interface-irreversible inhibitors with anti-trypanosomal activity” (Eur J Med Chem, 2010).

Activity calls are given as the source filed them. How the calls were made is not given here.

Assay [1] has as its target Triosephosphate isomerase, glycosomal (Trypanosoma cruzi) (UniProt P52270). In words: Inhibition of Trypanosoma cruzi triosephosphate isomerase at 400 uM after 2 hrs. The method in brief: (§1)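 Recombinant E. coli-expressed enzyme, dialyzed into 100 mM triethanolamine/10 mM EDTA pH 7.4, was incubated with compound (DMSO stock) in 100 mM triethanolamine, 10 mM EDTA, pH 7.4, 10% DMSO at 36 °C for 2 h. An aliquot was then assayed for activity (glyceraldehyde 3-phosphate to dihydroxyacetone phosphate, α-glycerol phosphate dehydrogenase-coupled) with 5 ng enzyme. Irreversible inhibition was scored as loss of activity; means of two experiments.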

For assay [2], the system named is Trypanosoma cruzi. In words: Antiparasitic activity against Trypanosoma cruzi T2 epimastigotes assessed as growth inhibition at 25 uM after 5 days. To be noted: for inhibition of growth at 25 µM: T2, 120 h, read-out: GI. The class given is functional. The method in brief:
(§2)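 Late-log epimastigotes were grown axenically at 28 °C in BHI-tryptose with 5% fetal calf serum and seeded at 2×10^6/mL in medium containing compound (DMSO stock; final DMSO ≤1%, 1% DMSO control). Growth was read as A590 at day 0 and day 5. Inhibition = {1 − [(Ap − A0p)/(Ac − A0c)]} × 100. Means of two experiments.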

Assay [3] is described as follows: Selectivity for Trypanosoma cruzi triosephosphate isomerase over human triosephosphate isomerase.
Assay [4] relates to Trypanosoma cruzi. In words: Antiparasitic activity against Trypanosoma cruzi CLB epimastigotes assessed as growth inhibition at 25 uM after 5 days. The class given is functional. To be noted: 120 h, read-out: GI. Summed up: as §2
Assay [5] has as its target Triosephosphate isomerase, glycosomal (Trypanosoma cruzi) (UniProt P52270). In words: Inhibition of Trypanosoma cruzi triosephosphate isomerase at 100 uM after 2 hrs. The method in brief:
as §1

The subject of assay [6] is Trypanosoma cruzi. In words: Antiparasitic activity against Trypanosoma cruzi CLB epimastigotes assessed as growth inhibition. Format: functional. To be noted: read-out: ID50 (the source's name). Summed up: (§3)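 Epimastigotes were cultured at 28 °C in BHI-tryptose plus 5% fetal calf serum and seeded at 2×10^6/mL with increasing compound concentrations (from DMSO stock; final DMSO ≤1%). Growth was followed as A590 against untreated controls. ID50 was the concentration halving absorbance relative to controls. Means of two experiments.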

Assay [7] deals with Triosephosphate isomerase (Homo sapiens) (UniProt P60174). Briefly: Inhibition of human triosephosphate isomerase at 100 uM after 2 hrs. The method in brief:
as §1

Assay [8] addresses Triosephosphate isomerase, glycosomal (Trypanosoma cruzi, UniProt P52270). Briefly: Inhibition of Trypanosoma cruzi triosephosphate isomerase after 2 hrs. Summed up:
as §1

The test system of assay [9] is Trypanosoma cruzi. In words: Antiparasitic activity against Trypanosoma cruzi T2 epimastigotes assessed as growth inhibition. The class given is functional. To be noted: read-out: ID50 (the source's name). Summed up: as §3
In assay [10] the test system is Trypanosoma cruzi. In words: Antiparasitic activity against Trypanosoma cruzi Y epimastigotes assessed as growth inhibition at 25 uM after 5 days. The class given is functional. To be noted: 120 h, read-out: GI. The method in brief: as §2
Assay [11] relates to Trypanosoma cruzi. Briefly: Antiparasitic activity against Trypanosoma cruzi Y epimastigotes assessed as growth inhibition. The class given is functional. Conditions: read-out: ID50 (the source's name). The method in brief:
as §3

Triosephosphate isomerase (Homo sapiens), sequence (P60174 whole entry): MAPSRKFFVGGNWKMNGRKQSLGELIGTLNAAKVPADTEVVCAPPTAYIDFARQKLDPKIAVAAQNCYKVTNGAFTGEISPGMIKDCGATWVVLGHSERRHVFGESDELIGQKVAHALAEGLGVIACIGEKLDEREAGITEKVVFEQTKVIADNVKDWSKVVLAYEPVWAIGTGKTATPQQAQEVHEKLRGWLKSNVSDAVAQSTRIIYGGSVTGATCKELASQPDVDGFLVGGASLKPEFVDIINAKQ
Triosephosphate isomerase, glycosomal, sequence (P52270 whole entry): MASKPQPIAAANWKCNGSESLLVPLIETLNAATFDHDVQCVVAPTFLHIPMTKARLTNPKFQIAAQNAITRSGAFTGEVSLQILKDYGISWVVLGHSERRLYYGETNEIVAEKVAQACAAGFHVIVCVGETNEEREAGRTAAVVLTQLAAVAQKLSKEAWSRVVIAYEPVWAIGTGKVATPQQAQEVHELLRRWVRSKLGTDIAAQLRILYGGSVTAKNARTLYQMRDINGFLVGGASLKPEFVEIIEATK
Triosephosphate isomerase, glycosomal (Trypanosoma cruzi), sequence (P52270 whole entry): as above

Regarding `O/N=C1C=CC(/C=C/c2ccccc2)=CC/1=N/O`, the inhibition (in general, how much of the control response was suppressed) was 77% in assay [1] and 8% in assay [5]. Also, the result in [2] was Active. Moreover, in assay [3], the Ratio was greater than 4. Further, in assay [4], the inhibition of growth at 25 µM was found to be 100%. For the same compound, in assay [6], the IC50 was found to be 4.7 µM.

Take `O/N=C1/C=CC(C=Cc2ccc(Cl)cc2)=C/C1=N/O`: the figures for the inhibition in [1] and in assay [5] were 73% and 25%, respectively. In addition, the result in [2] was Active. For the same compound, the Ratio in assay [3] was greater than 4. For the same compound, the inhibition of growth at 25 µM in assay [4] turned out to be 100%. In addition, the IC50 in [6] came to 5 µM.

For `O=c1oc(-c2ccccc2)ns1`, the inhibition was determined as 0% in assay [7], 96% in assay [1] and 81% in [5]. The IC50 in assay [8] is 10 µM; in assay [9] it was 22 µM. Also, the inhibition of growth at 25 µM in assay [2] turned out to be 59%. In addition, the Ratio in assay [3] was greater than 4.

On to `NC1=NS(=O)(=O)N=C(N)C1=Cc1ccc([N+](=O)[O-])o1`, for which the IC50 in [8] is 20 µM; in assay [9] it was 50 µM. For the same compound, the inhibition came out at 100% in assay [1] and 99% in assay [5]. Moreover, in assay [2], the inhibition of growth at 25 µM came out at 22.2%. Also, in [3], the Ratio was greater than 4.

As to `Cc1ccc(-c2nsc(=O)[nH]2)cc1`, the inhibition was determined as 59% in [7], 95% in assay [1] and 98% in assay [5]. For the same compound, the values for the IC50 in assay [8] and in assay [9] were 3.5 µM and greater than 25 µM, respectively. Besides, the inhibition of growth at 25 µM in [2] is 0%.

On to `Cc1ccc(-c2nsc(S(=O)(=O)c3ccc(C)cc3)n2)cc1`, for which the inhibition turned out to be 78% in assay [1] and 57% in [5]. The inhibition of growth at 25 µM in [2] was 100%. Further, in assay [3], the Ratio is greater than 4. Further, the IC50 in [9] stood at 5 µM.

Take `O=C1C(=Cc2ccc([N+](=O)[O-])o2)C(=O)N(Cc2ccccc2)S(=O)(=O)N1Cc1ccccc1`: the inhibition was determined as 0% in assay [7], 82% in [1] and 82% in [5]. Moreover, the IC50 amounted to 13 µM in [8] and 50 µM in [9]. Moreover, the inhibition of growth at 25 µM in [2] was determined as 20.8%. Also, the Ratio in assay [3] was greater than 4.

For the compound `C/C(=C\c1ccc2c(c1)OCO2)[N+](=O)[O-]`, the inhibition was determined as 74% in assay [1] and 55% in assay [5]. In addition, in [2], the inhibition of growth at 25 µM was 100%. Also, the Ratio in assay [3] is greater than 4. In [9], the IC50 worked out at 5.1 µM.

`CCOC(=O)c1nc(-c2ccccc2)ns1`: the inhibition was 87% in assay [1] and 69% in assay [5]. In addition, the inhibition of growth at 25 µM in [2] stood at 25%. Moreover, the Ratio in assay [3] was greater than 4. Besides, in [9], the IC50 was greater than 25 µM.

Take `[O-][n+]1c2ccc(O)cc2[n+]([O-])c2cc(Cl)c(Cl)cc21`: the inhibition in assay [7] amounted to 0%; in [1], 84%; in assay [5] it was 73%. The IC50 is 26 µM in [8], 5.5 µM in assay [11], 2 µM in [6] and 2.9 µM in assay [9]. Moreover, the inhibition of growth at 25 µM in assay [10], in assay [2] and in assay [4] was 100% throughout. The Ratio in assay [3] was greater than 4.
